Screens deposited in PubChem BioAssay by several laboratories.
Sampled rows, rich in hits. Any-hit rate of the full collection: about 6.4%.
WT yeast gro inh: growth inhibition of WT yeast, mitochondrial fusion screen | mitochondrial fusion phenotypic screen, WT strain | inhibition, % at 10 µM | hit rate 2.1% among 190,000; in the data active = inhibition above about 58%; tested in S. cerevisiae
CHOP inh: CHOP inhibition in unfolded protein response. hit rate 3.8% among 220,000. inhibition, % at 10 µM. CHO-K1 CHOP-promoter luciferase, tunicamycin-induced, 15-18 h;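 active = compounds that reduced the stress-induced luciferase reporter signal by more than about 70% of percent inhibition, limit read from the data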;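 also: 0% = tunicamycin plus vehicle and 100% = wells without tunicamycin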
EBV gp42 inh: inhibitors of Epstein-Barr virus glycoprotein 42; AID 1085; hit rate 0.42% among 220,000; inhibition, % (tested at 21.74 µM); Q1HVG2; Fluorescence polarization binding assay, mP read-out; in the data active = inhibition above about 50%
Target sequence (Q1HVG2 whole entry, looked up): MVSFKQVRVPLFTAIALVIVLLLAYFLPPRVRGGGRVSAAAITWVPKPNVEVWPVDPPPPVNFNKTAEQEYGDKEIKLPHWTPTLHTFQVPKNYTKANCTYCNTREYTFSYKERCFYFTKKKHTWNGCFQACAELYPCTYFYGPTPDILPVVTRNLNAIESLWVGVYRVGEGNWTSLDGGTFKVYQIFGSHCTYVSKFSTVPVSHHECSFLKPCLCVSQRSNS
TbMetRS inhib: blocks T. brucei methionyl-tRNA synthetase activity | purified T. brucei MetRS, ATP depletion, Kinase-Glo luminescence | hit rate 0.4% among 360,000 | inhibition, % at 11.9 µM | AID 624268;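 active = inhibition above a per-plate cutoff of the control wells' mean inhibition plus 3 SD, cut at about 5.5% in these data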;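 also: 0% = DMSO wells median and 100% = median of wells with control inhibitor compound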
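Material – parasite MetRS enzyme · Medium – HEPES-MgCl2-KCl buffer plus DTT, spermine, BSA, pyrophosphatase · Reagent – ATP, methionine and E. coli bulk tRNA substrates · Times – 15 min enzyme-compound preincubation, 2 h reaction, 10 min detection, 25 °C · Measured by – luminescence of leftover ATP · Evaluation – percent inhibition relative to median high and low control wells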
GRIN3A LBD mod: modulators (binders) of human NR3A ligand-binding domain. NR3A LBD differential scanning fluorimetry, Tm shift; 0% = protein alone, 100% = glycine-bound protein. Tm shift relative to glycine control, % at 25 µM. hit rate 2.5% among 340,000;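 active = melting temperature shift of at least 10% of the positive control shift, at one fixed dose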
MPTP inh: permeability transition pore inhibition. isolated mouse mitochondria, Ca2+ swelling absorbance, 30 min. inhibition, % at 10 µM. hit rate 1.4% among 360,000;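 active = inhibition of 50% or more, scaled per plate between neutral and stimulator controls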;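 also: 0% = DMSO wells given calcium and 100% = 1 mM EGTA wells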
Starred values were filed as active, the others as inactive; x = not tested or not shown.

SMILES	WT yeast gro inh	CHOP inh	EBV gp42 inh	TbMetRS inhib	GRIN3A LBD mod	MPTP inh
COc1ccc(S(=O)(=O)N2CCCC2CNC(=O)C(=O)NC2CCCCCC2)cc1 (stereo not given)	x	x	x	-0.4	16.8*	-0.2
O=[N+]([O-])c1cccc(/C=C/c2nc(C=Nc3ccccc3)c(O)o2)c1	12.6	7.8	-3.1	-0.1	11.4*	3.4
COc1cccc(NC(=O)c2ccc3c(c2)OCO3)c1	x	x	x	0.2	6.6	0.4
Cc1ccc(C(=O)NCCCN2CCOCC2)cc1	x	x	x	0.2	1.3	-2.7
COc1cccc(Nc2nc(-c3sc(NC(=O)c4ccccc4)nc3C)cs2)c1	66.5*	-9.5	21.7	-0.2	2.4	-0.2
CS(=O)(=O)c1ccc(Cl)c(NC(=O)CCCSc2ccccc2)c1	x	x	x	0.2	9.4	0.4
O=C(COc1ccc(C(=O)Nc2ccc(Cl)cc2)cc1)NCc1ccccc1	2.1	77.5*	-15.3	0.2	-14.3	0.0
CC(=O)N1N=C(c2ccc(Br)cc2)CC1c1cn(C)c2ccccc12 (stereo not given)	74.2*	63.1	-13.3	2.6	-8.2	-0.6
COc1ccc(N2CCN(S(=O)(=O)c3cn(C)c(=O)n(C)c3=O)CC2)cc1	x	13.4	-13.8	-0.4	0.5	2.4
CCc1ccc2nc3sc(C(=O)N4CCc5ccccc54)c(N)c3cc2c1	3.1	0.7	158.8*	x	x	x
O=C(CN1C(=O)c2ccccc2C1=O)Nc1cccc(Cl)c1	x	x	x	0.9	-2.6	0.3
CN(C)c1ccc(N=Nc2cccc3ccoc23)cc1	x	7.2	-15.6	-0.9	22.2*	0.6
CCn1c(-c2ccccc2)c(C(=O)CCl)c2ccccc21	17.3	104.5*	-8.7	-0.4	0.2	1.7
Nc1ccc(C(=O)CC(=O)Nc2ccc(Cl)cc2)cc1	x	x	x	0.7	11.8*	-0.7
O=C1c2cccc3cccc(c23)C(=O)N1OS(=O)(=O)c1ccccc1	0.1	31.8	2.0	-1.1	1.6	0.7
COC(=O)c1ccc(NC(=S)NC2CC2)cc1	5.6	-20.0	-8.4	-1.6	-1.1	1.0
Cc1ccc(-n2[nH]c(C)c(C=Nc3ccc4[nH]c(=O)[nH]c4c3)c2=O)cc1C	39.5	81.3*	23.3	-2.2	15.6*	-0.1
CC(=O)Nc1ccc(NC(=O)CSc2ccc(-c3ccc(-n4ccnc4)cc3)nn2)cc1	x	x	x	-0.3	16.8*	-0.5
c1ccc(-c2csc3ncnc(N4CCc5ccccc5C4)c23)cc1	69.6*	85.8*	-30.5	-0.2	12.7*	4.7
c1csc(-c2csc(-c3cccs3)n2)c1	-6.9	77.0*	-0.9	-1.2	1.1	2.5
O=c1[nH][nH]c(-c2ccccc2)c1C=Nc1ccccc1	80.4*	15.9	-10.7	-0.5	-1.4	-0.1
Cc1ccc(C)c(N2CCN(S(=O)(=O)c3ccc4c(c3)NC(=O)CO4)CC2)c1	x	x	x	-0.9	11.0*	0.7
Cc1c(C#N)c(N=CN(C)C)c(C(=O)c2ccc(Br)cc2)n1-c1ccc(Cl)cc1	60.5*	19.3	-22.0	-0.8	-1.6	-0.7
CCOC(=O)Nc1ccc(S(=O)(=O)Nc2cc(C)nc(C)n2)cc1	-0.6	7.0	-21.7	-1.0	-0.6	-0.3
Cc1ccc(CNC(=O)Cn2cnc3c(NC(=O)OCc4ccccc4)ncnc32)o1	x	x	x	0.3	1.1	-0.6
SMILES	WT yeast gro inh	CHOP inh	EBV gp42 inh	TbMetRS inhib	GRIN3A LBD mod	MPTP inh
COC(=O)c1ccc(C(=O)Nc2nc3cc(N)c(C)cc3s2)cc1	x	x	x	-0.6	36.1*	4.0
COc1cc(NC(=O)c2cccs2)c(OC)cc1NC(=O)Nc1ccc(F)cc1	x	x	x	-0.9	24.7*	1.4
CN(C)S(=O)(=O)c1cccc(NC(=O)c2ccc(Sc3nncn3C)c([N+](=O)[O-])c2)c1	0.2	6.8	-6.5	0.2	-3.9	2.2
Cc1cc(C)nc(NC(=O)/C=C/c2ccccc2Cl)c1	63.8*	10.2	5.0	-0.2	-12.7	29.4
C#CCOCCOCCOCCNc1nc(N2CCN(C(=O)CCCCCCCCCCNC(=O)[C@H](CCCCN)n3cc(CCO)nn3)CC2)nc(N2CCN(C(=O)CCCCCCCCCCNC(=O)[C@@H]([C@H](C)O)n3cc(C)nn3)CC2)n1	x	x	x	-0.3	4.5	-6.8
Cc1ccc(-c2noc(CCCc3ccccc3)n2)cc1	-6.9	23.7	-31.0	-2.3	8.7	1.2
CC1(C)CC(=O)C2=C(C1)OC1=C(C(=O)CC(C)(C)C1)C2c1ccc(O)c([N+](=O)[O-])c1	6.9	24.8	1.9	-0.8	0.2	2.6
COc1ccccc1-c1cn[nH]c1-c1ccc(OCc2ccc(F)cc2)cc1O	x	12.1	3.2	0.0	7.3	8.2
COc1ccc([N+](=O)[O-])cc1/C=N/NC(=O)Cc1ccccc1	-3.6	14.1	-12.8	-0.6	-2.0	0.1
CCC(=O)n1nc(-c2cccnc2)nc1NCc1ccc(OC)cc1	-6.0	35.9	-4.7	-1.2	-1.4	-0.3
CC(NC(=O)C(=O)NCCC1=CCCCC1)c1ccccc1 (stereo not given)	4.7	95.2*	-24.5	-1.4	0.9	-1.2
Cc1ccc(N(CC(=O)NCc2ccco2)C(=O)CCC(=O)Nc2ccccn2)cc1C	1.5	26.2	9.2	-1.3	-8.3	-3.6
N=c1n(CC(=O)c2ccc([N+](=O)[O-])cc2)c2ccccc2n1Cc1ccccc1	14.6	75.0*	-18.4	0.3	-0.7	4.4
CCCOC(=O)c1ccc(NC(=O)c2ccccc2OC)cc1	24.1	29.2	-10.4	-0.1	-6.6	1.0
Cc1ccc2nc(-c3ccc(NS(=O)(=O)c4ccccc4)cc3)sc2c1	10.9	18.8	-0.7	0.8	28.3*	-7.4
CCOC(=O)c1sc(NC(=O)c2ccc(Cl)s2)cc1C	11.9	60.4	3.2	-1.0	18.4*	0.4
COc1ccc(CCNC(=O)CC2SC(N)=NC2=O)cc1OC (stereo not given)	-11.8	-9.5	-10.9	-0.9	-1.0	0.7
CCC(C)(C)NC(=O)C(c1ccc(C)cc1)N(Cc1cccs1)C(=O)c1ccc2c(c1)OCCO2 (stereo not given)	73.7*	46.8	-15.3	-0.5	-1.7	0.7
O=c1/c(=C\c2ccc(O)cc2)sc2nc(-c3ccccc3)c(-c3ccccc3)n12	x	91.4*	-31.5	-0.4	-0.9	26.8
CC(C)(C)n1ncc2c(=O)n(CC(=O)N3CCc4ccccc43)cnc21	-29.3	41.6	-22.9	-0.4	2.2	-0.2
C=CCSC1=C(C#N)C(c2ccccc2C)CC(=O)N1 (stereo not given)	-4.0	-3.5	-17.4	-1.0	2.8	0.7
Cc1ccc(-c2cc(-c3ccccc3)no2)c(O)c1	-0.7	66.6	-18.5	-0.3	5.4	34.9
O=c1c2ccccc2nc(COc2ccccc2)n1/N=C/c1cc([N+](=O)[O-])ccc1O	-6.1	63.5	8.9	0.9	22.0*	49.4
CCCCOc1ccccc1/C=N/NC(=O)CC#N	2.8	8.0	-2.8	-0.3	-1.3	2.2
CCCCN(C)Cc1c(C)[nH]c2ccccc2c1=O	-8.4	13.3	-8.2	0.5	1.7	-1.0
CCOc1cc(/C=N/NC(=O)COc2ccc(Cl)cc2)ccc1OS(=O)(=O)c1ccccc1	27.2	81.0*	-17.3	-0.1	6.3	16.4
c1ccc(N2CCN(c3nc(-c4cccs4)nc4ccccc34)CC2)cc1	10.0	57.1	-21.2	0.0	-1.0	1.0
OC1(c2cccc(C(F)(F)F)c2)CCN(c2ccc(-c3ccccc3)nn2)CC1	-25.2	84.6*	-25.6	0.0	-20.6	2.5
COc1ccccc1N1C(=O)C2C3C=CC(CC3)C2C1=O (stereo not given)	x	x	x	-0.4	2.0	-0.4
